ChEMBL document CHEMBL1139692, “Optimization of pyrimidinyl- and triazinyl-amines as non-nucleoside inhibitors of HIV-1 reverse transcriptase” (Bioorg Med Chem Lett, 2006)

Experiments:
[1] = tested on: Human immunodeficiency virus 1; assay: Antiviral activity against HIV1 3B in MT2 cells; type: functional, organism-based; details: Human immunodeficiency virus 1, 3B
Summary of the method: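 HIV-1 IIIB infection of human MT-2 T-cells. Protection was read by MTT colorimetric assay. Curves used triplicate samples at each concentration.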

[2] = Cytotoxicity against MT2 cells; type: cell-based; details: human
Summary of the method: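 Growth of MT-2 cells was measured by MTT colorimetric read-out, run at the same time as the anti-HIV-1 IIIB protection assay.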

[3] = Ratio of CC50 for MT cells/EC50 for HIV1; type: functional

SMILES | EC50 [1] [nM] | CC50 [2] [nM] | Ratio CC50/EC50 [3]
COc1ccnc(Nc2ccc(Cl)c(OCC=C(C)C)c2)n1 | 10 | 9000 | 
COCc1ccnc(Nc2ccc(Cl)c(OCC=C(C)C)c2)n1 |  | > 25000 | 
CC(C)=CCOc1cc(Nc2nccc(N)n2)ccc1Cl | 75 | 500 | 
COc1nc(N)nc(Nc2ccc(C#N)c(OCC=C(C)C)c2)n1 | 9 | 110 | 
COc1nc(C)nc(Nc2ccc(Cl)c(OCC=C(C)C)c2)n1 | 100 | 12000 | 
CCOc1ccnc(Nc2ccc(Cl)c(OCC=C(C)C)c2)n1 | 41 | 19000 | 
CSc1ccnc(Nc2ccc(Cl)c(OCC=C(C)C)c2)n1 | 18 | 2800 | 
COc1ccnc(Nc2ccc(Cl)c(Oc3ccccc3C)c2)n1 |  | 13000 | 
CC(C)=CCOc1cc(Nc2ncnc(Cl)n2)ccc1Cl |  | 45000 | 
CC(C)=CCOc1cc(Nc2nccc(CO)n2)ccc1Cl |  | 220 | 
CNc1ccnc(Nc2ccc(Cl)c(OCC=C(C)C)c2)n1 | 6 | 690 | 
COc1nc(Nc2ccc(C#N)c(OCC=C(C)C)c2)nc(OC)n1 | 22 | > 100000 | >1000
COc1nc(Cl)nc(Nc2ccc(Cl)c(OCC=C(C)C)c2)n1 |  | 26000 | 
CC(C)=CCOc1cc(Nc2ncccn2)ccc1Cl | 200 | 2500 | 
COc1ccnc(Nc2ccc(Cl)c(Oc3cccc(C)c3)c2)n1 | 540 | 18000 | 
CSc1ncnc(Nc2ccc(C#N)c(OCC=C(C)C)c2)n1 | 5 | 8400 | >1000
CC(C)=CCOc1cc(Nc2ncccn2)ccc1C#N | 17 | 36 | 
CC(C)=CCOc1cc(Nc2ncnc(N)n2)ccc1Cl | 390 | 48000 | 
COc1ncnc(Nc2ccc(Cl)c(OCC=C(C)C)c2)n1 | 31 | 18000 | 
CCc1ccnc(Nc2ccc(Cl)c(OCC=C(C)C)c2)n1 | 16 | 330 | 

SMILES | EC50 [1] [nM] | CC50 [2] [nM] | Ratio CC50/EC50 [3]
COc1ccnc(Nc2ccc(C#N)c(OCC=C(C)C)c2)n1 | 2 |  | 
Cc1ccnc2c1NC(=O)c1cccnc1N2C1CC1 [NEVIRAPINE] |  | > 10000 | 
CC(C)=CCOc1cc(Nc2nccc(C)n2)ccc1Cl | 39 | 150 | 
C/C=C/COc1cc(Nc2nccc(OC)n2)ccc1Cl | 89 | 17000 | 
Cc1cc(C#N)cc(C)c1Oc1nc(Nc2ccc(C#N)cc2)nc(N)c1Br [ETRAVIRINE] |  | > 1000 | 
C/C=C/COc1cc(Nc2ncccn2)ccc1Cl | 2300 | 31000 | 
CC(C)=CCOc1cc(Nc2nc(C)nc(Cl)n2)ccc1Cl | 12000 | 40000 | 
COc1nc(Nc2ccc(Cl)c(OCC=C(C)C)c2)nc(OC)n1 | 290 | 20000 | 
COc1cc(OC)nc(Nc2ccc(Cl)c(OCC=C(C)C)c2)n1 | 250 | 28000 | 
COc1cc(OC)nc(Nc2ccc(C#N)c(OCC=C(C)C)c2)n1 | 160 | 810 | 
CNc1ncnc(Nc2ccc(Cl)c(OCC=C(C)C)c2)n1 | 31 | 3100 | 
COc1ccnc(Nc2ccc(Cl)c(Sc3ccccc3)c2)n1 | 320 | 21000 | 
CC(C)=CCOc1cc(Nc2ncnc(Cl)n2)ccc1C#N | 310 | > 100000 | 
CC(C)=CCOc1cc(Nc2ncnc(N)n2)ccc1C#N | 15 | 200 | 
COc1ccnc(Nc2ccc(Cl)c(Oc3ccccc3)c2)n1 | 2500 | 38000 | 
O=C1Nc2ccc(Cl)cc2[C@@](C#CC2CC2)(C(F)(F)F)O1 [EFAVIRENZ] |  | > 100 | 
CNc1ccnc(Nc2ccc(C#N)c(OCC=C(C)C)c2)n1 | 5 | 22 | 
COc1cc(N)nc(Nc2ccc(Cl)c(OCC=C(C)C)c2)n1 | 3000 | 19000 | 
COc1ccnc(Nc2ccc(Cl)c(Oc3ccc(C)cc3)c2)n1 | 10000 | > 100000 | 
Clc1ccc(Nc2ncccn2)cc1Oc1ccccc1 | 13000 | 30000 | 
